From ChEMBL document CHEMBL1149910, “2-(6-aryl-3(Z)-hexen-1,5-diynyl)anilines as a new class of potent antitubulin agents” (J Med Chem, 2008)
Activity calls are given as the source filed them. The calls are words filed in the database; no cut-off is given here.

How the values were obtained:
[1] = tested on: MDA-MB-231; assay: (§1) Cytotoxicity against human MDA-MB-231 cells; assay type: functional
Procedure, shortened: (§2)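 Tested in the NCI in vitro antitumor screening protocol across a tumor cell line panel. GI₅₀ is the concentration producing a 50% reduction in cell growth.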

[2] = tested on: MDA-MB-231; assay: Cell cycle arrest in human MDA-MB-231 cells assessed as accumulation of 4N cells at 18.0 uM after 72 hrs by flow cytometry; assay type: functional
[3] = tested on: MDA-MB-231; assay: Cell cycle arrest in human MDA-MB-231 cells assessed as accumulation of >4N cells at 36.0 uM after 24 hrs by flow cytometry; assay type: functional
[4] = tested on: MDA-MB-231 (Homo sapiens); assay: Induction of apoptosis in human MDA-MB-231 cells assessed as induction of caspase 3 activation at 36 uM after 72 hrs by colorimetric assay relative to control
[5] = tested on: K562; assay: Cytotoxicity against human K562 cells; assay type: functional; procedure, shortened: as §2
[6] = tested on: MDA-MB-231; assay: Effect on microtubule depolymerization in human MDA-MB-231 cells assessed as disorganized microtubule cytoskeleton at 9 uM after 2 hrs relative to control; assay type: functional, cell-based
Procedure, shortened: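 MDA-MB-231/ATCC cells grown on glass coverslips (1 × 10⁴ cells) for 24 h, then exposed to 3.6, 9, 18, 27 or 36 µM at 37 °C for 2 h. Fixed in 4% paraformaldehyde, permeabilized with Triton X-100, and immunostained for α-tubulin and ninein with DAPI counterstain. Interphase microtubule networks compared with untreated cells by confocal microscopy.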

[7] = tested on: IGROV-1; assay: Cytotoxicity against human IGROV1 cells; assay type: functional; procedure, shortened: as §2
[8] = tested on: SW-620; assay: Cytotoxicity against human SW620 cells; assay type: functional; procedure, shortened: as §2
[9] = tested on: MDA-MB-231; assay: Cell cycle arrest in human MDA-MB-231 cells assessed as accumulation at sub-G1 phase at 9.0 uM after 24 hrs by flow cytometry; assay type: functional
[10] = tested on: MDA-MB-231; assay: Cell cycle arrest in human MDA-MB-231 cells assessed as accumulation of 2N cells at 18.0 uM after 24 hrs by flow cytometry; assay type: functional
[11] = tested on: MDA-MB-231; assay: Cell cycle arrest in human MDA-MB-231 cells assessed as accumulation at sub-G1 phase at 27.0 uM after 72 hrs by flow cytometry; assay type: functional
[12] = tested on: CAKI-1; assay: Cytotoxicity against human CAKI1 cells; assay type: functional; procedure, shortened: as §2
[13] = tested on: NCI-H322M; assay: Cytotoxicity against human NCI-H322M cells; assay type: functional; procedure, shortened: as §2
[14] = tested on: OVCAR-3; assay: (§3) Cytotoxicity against human OVCAR-3 cells; assay type: functional; procedure, shortened: as §2
[15] = tested on: MDA-MB-231; assay: Cell cycle arrest in human MDA-MB-231 cells assessed as accumulation of 2N cells at 27.0 uM after 24 hrs by flow cytometry; assay type: functional
[16] = tested on: MDA-MB-231; assay: Cell cycle arrest in human MDA-MB-231 cells assessed as accumulation of 4N cells at 27.0 uM after 24 hrs by flow cytometry; assay type: functional
[17] = tested on: MDA-MB-231; assay: Cell cycle arrest in human MDA-MB-231 cells assessed as accumulation at sub-G1 phase at 36.0 uM after 72 hrs by flow cytometry; assay type: functional
[18] = tested on: MDA-MB-231; assay: as §1; assay type: functional; procedure, shortened: as §2; remark: listed apart in the source
[19] = tested on: ACHN; assay: Cytotoxicity against human ACHN cells; assay type: functional; procedure, shortened: as §2
[20] = tested on: OVCAR-3; assay: as §3; assay type: functional; procedure, shortened: as §2; remark: listed apart in the source
[21] = tested on: K562; assay: Cell cycle arrest in human K562 cells assessed as accumulation at G0/G1 phase at 50 uM after 24 hrs by flow cytometry; assay type: functional
Procedure, shortened: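 K-562 human leukemia cells were grown in RPMI 1640 with 10% fetal calf serum, glutamine and penicillin/streptomycin at 37 °C in 5% CO₂. Cells were exposed to compound at 50 µM for 24 h, then pelleted and PBS-washed. They were fixed in ice-cold ethanol for 30 min, treated with 1 mg/mL RNase A at 37 °C for 30 min, and stained with propidium iodide and Triton X-100 for 30 min at room temperature in the dark. Per-phase and sub-G1 percentages came from flow cytometry gating.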

[22] = tested on: MDA-MB-231; assay: Cell cycle arrest in human MDA-MB-231 cells assessed as accumulation at sub-G1 phase at 18.0 uM after 72 hrs by flow cytometry; assay type: functional
[23] = tested on: MDA-MB-231; assay: Cell cycle arrest in human MDA-MB-231 cells assessed as accumulation of >4N cells at 27.0 uM after 72 hrs by flow cytometry; assay type: functional
[24] = tested on: MDA-MB-231; assay: Cell cycle arrest in human MDA-MB-231 cells assessed as accumulation at sub-G1 phase at 18.0 uM after 24 hrs by flow cytometry; assay type: functional
[25] = tested on: A549; assay: Cytotoxicity against human A549/ATCC cells; assay type: functional; procedure, shortened: as §2
[26] = tested on: SK-OV-3; assay: Cytotoxicity against human SK-OV3 cells; assay type: functional; procedure, shortened: as §2
[27] = tested on: MDA-MB-231; assay: Cell cycle arrest in human MDA-MB-231 cells assessed as accumulation of 2N cells at 3.6 uM after 72 hrs by flow cytometry; assay type: functional
[28] = tested on: MDA-MB-231; assay: Cell cycle arrest in human MDA-MB-231 cells assessed as accumulation at sub-G1 phase at 9.0 uM after 72 hrs by flow cytometry; assay type: functional
[29] = tested on: MCF7; assay: Cytotoxicity against human MCF7 cells; assay type: functional; procedure, shortened: as §2
[30] = tested on: MDA-MB-231; assay: Effect on regrowth of depolymerized microtubule in human MDA-MB-231 cells after drug withdrawal; assay type: functional, cell-based; settings: TDE = time-dependent effect
Procedure, shortened: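 MDA-MB-231/ATCC cells on coverslips were treated at 36 µM in DMEM for 2 h at 37 °C, with nocodazole 20 µM and colchicine 5 µM as controls. Drug was then washed out with PBS and cells incubated in prewarmed DMEM at 37 °C. Cells were fixed at set time points and immunostained for α-tubulin and ninein with DAPI counterstain.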

[31] = tested on: DU-145; assay: Cytotoxicity against human DU145 cells; assay type: functional; procedure, shortened: as §2
[32] = tested on: MDA-MB-231; assay: Cell cycle arrest in human MDA-MB-231 cells assessed as accumulation of 2N cells at 36.0 uM after 72 hrs by flow cytometry; assay type: functional
[33] = tested on: MOLT-4; assay: Cytotoxicity against human MOLT4 cells; assay type: functional; procedure, shortened: as §2
[34] = tested on: MDA-MB-231 (Homo sapiens); assay: Induction of apoptosis in human MDA-MB-231 cells assessed as induction of caspase 8 activation at 36 uM after 72 hrs by colorimetric assay relative to control
[35] = tested on: HCT-15; assay: Cytotoxicity against human HCT15 cells; assay type: functional; procedure, shortened: as §2
[36] = read-out: LC50 (the source's name)

Work on `Nc1ccccc1C#C/C=C\C#Cc1ccccc1C(F)(F)F` yielded a GI50 [1] of 0.4 µM, a TGI [1] of 1.68 µM and a CC50 [1, 36] of 36.5 µM. The Activity [2] was 17.4%, the Activity [3] was 36.3% and the “fold change (FC)” value [4] was 3.4. The GI50 [5] was 1 µM, the Activity [6] was “Active” and the GI50 [7] was 0.349 µM. The TGI [7] was 31.1 µM, the CC50 [7, 36] was > 100 µM and the GI50 [8] was 0.479 µM. It also gave a TGI [8] of 19.7 µM, a CC50 [8, 36] of 69.2 µM and an Activity [9] of 23.1%. For the same compound, the Activity [10] was 9.5%, the Activity [11] was 65.4% and the GI50 [12] was 0.351 µM. It also gave a TGI [12] of 13.2 µM, a CC50 [12, 36] of 38 µM and a GI50 [13] of 12.1 µM. For the same compound, the TGI [13] was 27.9 µM, the CC50 [13, 36] was 64.4 µM and the GI50 [14] was 0.63 µM. The TGI [14] was 0.959 µM, the CC50 [14, 36] was 24.1 µM and the Activity [15] was 9.3%. The Activity [16] was 30.7%, the Activity [17] was 69.3% and the GI50 [18] was 0.398 µM. For the same compound, the GI50 [19] was 0.294 µM, the TGI [19] was 15.7 µM and the CC50 [19, 36] was 48.3 µM. For the same compound, the GI50 [20] was 0.631 µM, the Activity [21] was 6.7% and the Activity [22] was 62.5%. The Activity [23] was 12.8%, the Activity [24] was 23.5% and the GI50 [25] was 0.745 µM. It also gave a TGI [25] of 15.2 µM, a CC50 [25, 36] of 59.5 µM and a GI50 [26] of 0.888 µM. The TGI [26] was 24.7 µM, the CC50 [26, 36] was 98.7 µM and the Activity [27] was 23.3%. For the same compound, the Activity [28] was 53.9%, the GI50 [29] was 0.681 µM and the TGI [29] was > 100 µM. The CC50 [29, 36] was > 100 µM, the Activity [30] was “tde” and the GI50 [31] was 3.08 µM. It also gave a TGI [31] of 18.4 µM, a CC50 [31, 36] of 48.5 µM and an Activity [32] of 6.5%. For the same compound, the GI50 [33] was > 100 µM, the TGI [33] was > 100 µM and the CC50 [33, 36] was > 100 µM. The “fold change (FC)” value [34] was 4 and the GI50 [35] was 1.26 µM.
